Reference: ChEMBL document CHEMBL2021791, “Synthesis, structure-activity relationships and biological evaluation of caudatin derivatives as novel anti-hepatitis B virus agents” (Bioorg Med Chem, 2012)

How the values were obtained:
Hepatitis B virus [1] = test: Antiviral activity against Hepatitis B virus infected in human HepG2(2.2.15) cells assessed as inhibition of viral DNA replication by RT-PCR analysis; assay type: functional, organism-based
Hepatitis B virus [2] = test: Selectivity ratio of CC50 for human HepG2(2.2.15) cells to IC50 for Hepatitis B virus infected in human HepG2(2.2.15) cells assessed as inhibition of viral replication; assay type: cell-based; settings: read-out: Ratio CC50/IC50
How it was run: (§1)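 The selectivity index was calculated as CC50/IC50. CC50 is MTT cytotoxicity in HepG2 2.2.15 cells. No index was given where a value could not be obtained.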

Hepatitis B virus [3] = test: Antiviral activity against Hepatitis B virus infected in human HepG2(2.2.15) cells assessed as suppression of HbeAg secretion by ELISA; assay type: functional, organism-based
[4] = Cytotoxicity against human HepG2(2.2.15) cells by MTT assay; assay type: cell-based; settings: HepG2(2.2.15) cells
How it was run: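 HepG2 2.2.15 cells were exposed to compounds and viability was read by a modified MTT method. CC50 is the concentration giving 50% cytotoxicity. Values are means of at least two experiments.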

Hepatitis B virus [5] = test: Antiviral activity against Hepatitis B virus infected in human HepG2(2.2.15) cells assessed as suppression of HBsAg secretion by ELISA; assay type: functional, organism-based
Hepatitis B virus [6] = test: Selectivity ratio of CC50 for human HepG2(2.2.15) cells to IC50 for Hepatitis B virus infected in human HepG2(2.2.15) cells assessed as suppression of HBeAg secretion; assay type: cell-based; settings: read-out: Ratio CC50/IC50; how it was run: as §1
Hepatitis B virus [7] = test: Selectivity ratio of CC50 for human HepG2(2.2.15) cells to IC50 for Hepatitis B virus infected in human HepG2.2.15 cells assessed as suppression of HBsAg secretion; assay type: cell-based; settings: read-out: Ratio CC50/IC50; how it was run: as §1

| Compound | IC50 (Hepatitis B virus [1]) | selectivity ratio (Hepatitis B virus [2]) | IC50 (Hepatitis B virus [3]) | CC50 [4] | IC50 (Hepatitis B virus [5]) | selectivity ratio (Hepatitis B virus [6]) | selectivity ratio (Hepatitis B virus [7]) |
| --- | --- | --- | --- | --- | --- | --- | --- |
| CC(=O)[C@]1(O)CC[C@@]2(O)[C@]1(C)[C@H](OC(=O)/C=C(\C)C(C)C)C[C@@H]1[C@@]3(C)CC[C@H](OC(=O)c4ccnn4C)CC3=CC[C@]12O | 2.82 µM | 3.6 | > 721 µM | 10.1 µM | 14.5 µM | – | – |
| CC(=O)[C@]1(O)CC[C@@]2(O)[C@]1(C)[C@H](OC(=O)/C=C(\C)C(C)C)C[C@@H]1[C@@]3(C)CC[C@H](OC(=O)COCC(=O)O)CC3=CC[C@]12O | 164 µM | 1.7 | 115 µM | 274 µM | 524 µM | 2.4 | – |
| COc1cc(C(=O)O[C@H]2CC[C@@]3(C)C(=CC[C@]4(O)[C@@H]3C[C@@H](OC(=O)/C=C(\C)C(C)C)[C@@]3(C)[C@]4(O)CC[C@@]3(O)C(C)=O)C2)on1 | 17 µM | 7.8 | > 1180 µM | 133 µM | 201 µM | – | – |
| CC(=O)[C@]1(O)CC[C@@]2(O)[C@]1(C)[C@H](OC(=O)/C=C(\C)C(C)C)C[C@@H]1[C@@]3(C)CC[C@H](OC(=O)c4ccc(F)nc4)CC3=CC[C@]12O | 4.97 µM | 2.9 | > 687 µM | 14.3 µM | 15.6 µM | – | – |
| COC(=O)COCC(=O)O[C@H]1CC[C@@]2(C)C(=CC[C@]3(O)[C@@H]2C[C@@H](OC(=O)/C=C(\C)C(C)C)[C@@]2(C)[C@]3(O)CC[C@@]2(O)C(C)=O)C1 | > 105 µM | – | 78.6 µM | 25.3 µM | 51.6 µM | – | – |
| CC(=O)[C@]1(OC(=O)CCC(=O)O)CC[C@@]2(O)[C@]1(C)[C@H](OC(=O)/C=C(\C)C(C)C)C[C@@H]1[C@@]3(C)CC[C@H](OC(=O)CCC(=O)O)CC3=CC[C@]12O | > 241 µM | – | > 966 µM | 483 µM | 653 µM | – | – |
| CC(=O)[C@]1(O)CC[C@]23OC(C)(C)O[C@]24CC=C2C[C@@H](O)CC[C@]2(C)[C@H]4C[C@@H](OC(=O)/C=C(\C)C(C)C)[C@@]31C | 218 µM | 2.3 | > 1720 µM | 512 µM | 168 µM | – | 3 |
| CC(=O)[C@]1(O)CC[C@@]2(O)[C@]1(C)[C@H](OC(=O)/C=C(\C)C(C)C)C[C@@H]1[C@@]3(C)CC[C@H](OC(=O)c4ccc(Br)cn4)CC3=CC[C@]12O | 12.5 µM | 3.9 | > 626 µM | 48.4 µM | 76.5 µM | – | – |
| CC(=O)[C@]1(O)CC[C@@]2(O)[C@]1(C)[C@H](OC(=O)/C=C(\C)C(C)C)C[C@@H]1[C@@]3(C)CC[C@H](OC(=O)c4cnccn4)CC3=CC[C@]12O | 47.9 µM | 1.3 | < 50.3 µM | 61.3 µM | 95.5 µM | > 1.2 | – |
| CC(=O)[C@]1(O)CC[C@@]2(O)[C@]1(C)[C@H](OC(=O)/C=C(\C)C(C)C)C[C@@H]1[C@@]3(C)CC[C@H](OC(=O)CCCC(=O)O)CC3=CC[C@]12O | 289 µM | 1.1 | > 385 µM | 310 µM | > 385 µM | – | – |
| CC(=O)[C@]1(O)CC[C@@]2(O)[C@]1(C)[C@H](OC(=O)/C=C(\C)C(C)C)C[C@@H]1[C@@]3(C)CC[C@H](OC(=O)CN(C)C)CC3=CC[C@]12O | 13.8 µM | 3.6 | > 749 µM | 50.5 µM | 87.2 µM | – | – |
| CC(=O)[C@]1(OC(=O)/C=C/c2ccccc2Cl)CC[C@@]2(O)[C@]1(C)[C@H](OC(=O)/C=C(\C)C(C)C)C[C@@H]1[C@@]3(C)CC[C@H](OC(=O)/C=C/c4ccccc4Cl)CC3=CC[C@]12O | > 148 µM | – | > 257 µM | > 538 µM | 599 µM | – | 1.6 |
| COCC(=O)O[C@H]1CC[C@@]2(C)C(=CC[C@]3(O)[C@@H]2C[C@@H](OC(=O)/C=C(\C)C(C)C)[C@@]2(C)[C@]3(O)CC[C@@]2(OC(=O)COC)C(C)=O)C1 | 288 µM | > 4.9 | > 1400 µM | > 1400 µM | 331 µM | – | > 4.2 |
| CC(=O)[C@]1(O)CC[C@@]2(O)[C@]1(C)[C@H](OC(=O)/C=C(\C)C(C)C)C[C@@H]1[C@@]3(C)CC[C@H](OC(=O)Cc4ccncc4)CC3=CC[C@]12O | > 414 µM | – | > 32.8 µM | 39.9 µM | 19.7 µM | – | – |
| CC(=O)[C@]1(O)CC[C@@]2(O)[C@]1(C)[C@H](OC(=O)/C=C(\C)C(C)C)C[C@@H]1[C@@]3(C)CC[C@H](O)C[C@@]34O[C@H]4C[C@]12O | 184 µM | 1.2 | 1140 µM | 226 µM | 189 µM | – | 1.2 |
| CC(=O)[C@]1(OC(=O)/C=C/c2cc(F)cc(F)c2)CC[C@@]2(O)[C@]1(C)[C@H](OC(=O)/C=C(\C)C(C)C)C[C@@H]1[C@@]3(C)CC[C@H](OC(=O)/C=C/c4cc(F)cc(F)c4)CC3=CC[C@]12O | 183 µM | > 8.7 | > 1580 µM | > 1580 µM | > 1580 µM | – | – |
| C/C(=C\C(=O)O[C@@H]1C[C@@H]2[C@@]3(C)CC[C@H](O)CC3=CC[C@@]2(O)[C@@]2(O)CC[C@@](O)(C(C)O)[C@@]12C)C(C)C (stereo partly drawn) | 172 µM | 1.3 | > 1050 µM | 217 µM | 307 µM | – | – |
| CC(=O)[C@]1(O)CC[C@@]2(O)[C@]1(C)[C@H](OC(=O)/C=C(\C)C(C)C)C[C@@H]1[C@@]3(C)CC[C@H](OC(=O)CC#N)CC3=CC[C@]12O | 7.32 µM | 10.5 | > 161 µM | 122 µM | 100 µM | – | 1.2 |
| CC(=O)[C@]1(O)CC[C@@]2(O)[C@]1(C)[C@H](OC(=O)/C=C(\C)C(C)C)C[C@@H]1[C@@]3(C)CC[C@H](OC(=O)c4cccnc4)CC3=CC[C@]12O | 4.05 µM | 12.4 | > 1040 µM | 50.4 µM | 20.8 µM | – | 2.4 |
| CC(=O)[C@]1(OC(=O)CCCC(=O)O)CC[C@@]2(O)[C@]1(C)[C@H](OC(=O)/C=C(\C)C(C)C)C[C@@H]1[C@@]3(C)CC[C@H](OC(=O)CCCC(=O)O)CC3=CC[C@]12O | > 268 µM | – | > 268 µM | > 268 µM | > 268 µM | – | – |
| CC(=O)[C@]1(O)CC[C@@]2(O)[C@]1(C)[C@H](OC(=O)/C=C(\C)C(C)C)C[C@@H]1[C@@]3(C)CC[C@H](OC(=O)CO)CC3=CC[C@]12O | 219 µM | – | 147 µM | 136 µM | 192 µM | – | – |
| CC(=O)[C@]1(O)CC[C@@]2(O)[C@]1(C)[C@H](OC(=O)/C=C(\C)C(C)C)C[C@@H]1[C@@]3(C)CC[C@H](OP(=O)(Oc4ccccc4)Oc4ccccc4)CC3=CC[C@]12O | > 485 µM | – | > 1940 µM | > 1940 µM | > 1940 µM | – | – |
| COCC(=O)O[C@H]1CC[C@@]2(C)C(=CC[C@]3(O)[C@@H]2C[C@@H](OC(=O)/C=C(\C)C(C)C)[C@@]2(C)[C@]3(O)CC[C@@]2(O)C(C)=O)C1 | 104 µM | – | > 836 µM | 102 µM | 70.4 µM | – | 1.4 |
| CC(=O)[C@]1(O)CC[C@@]2(O)[C@]1(C)[C@H](OC(=O)/C=C(\C)C(C)C)C[C@@H]1[C@@]3(C)CCC(=O)CC3=CC(=O)[C@]12O | 113 µM | 1.4 | > 1630 µM | 155 µM | 205 µM | – | – |
| CC(=O)N1CCC[C@H]1C(=O)O[C@H]1CC[C@@]2(C)C(=CC[C@]3(O)[C@@H]2C[C@@H](OC(=O)/C=C(\C)C(C)C)[C@@]2(C)[C@]3(O)CC[C@@]2(O)C(C)=O)C1 | 65.7 µM | 1.6 | > 638 µM | 106 µM | 70.7 µM | – | 1.5 |
| COP(=O)(OC)O[C@H]1CC[C@@]2(C)C(=CC[C@]3(O)[C@@H]2C[C@@H](OC(=O)/C=C(\C)C(C)C)[C@@]2(C)[C@]3(O)CC[C@@]2(O)C(C)=O)C1 | 105 µM | 5.3 | > 1750 µM | 560 µM | > 1750 µM | – | – |
| CC(=O)N1CCC(C(=O)O[C@H]2CC[C@@]3(C)C(=CC[C@]4(O)[C@@H]3C[C@@H](OC(=O)/C=C(\C)C(C)C)[C@@]3(C)[C@]4(O)CC[C@@]3(O)C(C)=O)C2)CC1 | 54.8 µM | 1.1 | < 62.1 µM | 62.1 µM | 93.2 µM | > 1 | – |
| CCOCC(=O)O[C@H]1CC[C@@]2(C)C(=CC[C@]3(O)[C@@H]2C[C@@H](OC(=O)/C=C(\C)C(C)C)[C@@]2(C)[C@]3(O)CC[C@@]2(O)C(C)=O)C1 | 13.8 µM | 8.4 | > 153 µM | 116 µM | 68.2 µM | – | 1.7 |
| CC(=O)[C@]1(OC(=O)CCN2C(=O)c3ccccc3C2=O)CC[C@@]2(O)[C@]1(C)[C@H](OC(=O)/C=C(\C)C(C)C)C[C@@H]1[C@@]3(C)CC[C@H](OC(=O)CCN4C(=O)c5ccccc5C4=O)CC3=CC[C@]12O | > 202 µM | – | > 809 µM | > 809 µM | > 809 µM | – | – |
